From BindingDB's records for PubMed 32809817 (Griffith University, 2020)

Target: T1, Galectin-8 (Homo sapiens, UniProt O00214)
T1 sequence (O00214 whole entry): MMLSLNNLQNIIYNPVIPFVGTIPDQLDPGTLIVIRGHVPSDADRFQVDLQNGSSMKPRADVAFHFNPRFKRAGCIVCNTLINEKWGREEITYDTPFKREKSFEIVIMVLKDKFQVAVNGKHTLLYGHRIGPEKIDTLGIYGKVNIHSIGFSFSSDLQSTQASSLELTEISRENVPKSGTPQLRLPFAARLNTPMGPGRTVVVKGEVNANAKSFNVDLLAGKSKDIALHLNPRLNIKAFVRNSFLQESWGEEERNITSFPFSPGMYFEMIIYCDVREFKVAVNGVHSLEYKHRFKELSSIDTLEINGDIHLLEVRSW
Test: Binding affinity to N-terminal domain of human galectin-8 (8-154 residues) by ITC assay
In short: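 Untagged galectin-8N (residues 8-154) was expressed in bacteria (IPTG induction 4 h, room temperature) and purified on lactosyl-Sepharose at 4 °C. Protein and ligand were in 20 mM Tris pH 7.5, 100 mM NaCl, 4 mM BME, 5% DMSO and degassed. Ligand (0.5 or 1 mM) was titrated into 100 µM protein over 20-25 × 2.5 µl injections, 150 s apart, at 298 K. Blank-corrected data were fitted to an independent-site model for Kd.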

Kd: 37.9 µM
Structure (SMILES): OC[C@H]1O[C@@H](O[C@H]2[C@H](O)[C@@H](O)[C@H](O)O[C@@H]2CO)[C@H](O)[C@@H](O)[C@H]1O [Lactose, anhydrous]
